One data set concerns the target D(2) dopamine receptor (Homo sapiens, UniProt P14416). In words: Displacement of [3H]spiperone from human D2 receptor transfected in HEK cells. It counts as cell-based, HEK293.
Data set [1] in a line: Cytotoxicity against hCMEC/D3 cells at 0.1 to 50 uM after 4 hrs by Alamar Blue assay. The data set is classed as cell-based. As to conditions: human, hcmec/d3, 4 h. A digest of the protocol:
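Cytotoxicity was tested by AlamarBlue on hCMEC/D3 cells, the same cells used for the calcein assay. The read-out is the fall in metabolic activity, seen as reduced redox potential of viable cells.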
For orientation: Resazurin is reduced to fluorescent resorufin, in cell work by metabolically active cells.

Data set [2] is described as follows: Activity at P-gp in hCMEC/D3 cells at 0.1 to 50 uM after 15 mins by calcein-AM assay. Conditions: human, cmec/d3, 0.25 h; call rule not given here. The data set is classed as ADME, cell-based.

Here are results for five compounds from ChEMBL document CHEMBL3259715, “Shuttle-cargo fusion molecules of transport peptides and the hD2/3 receptor antagonist fallypride: a feasible approach to preserve ligand-receptor binding?” (J Med Chem, 2014).

Chain of D(2) dopamine receptor (P14416 whole entry): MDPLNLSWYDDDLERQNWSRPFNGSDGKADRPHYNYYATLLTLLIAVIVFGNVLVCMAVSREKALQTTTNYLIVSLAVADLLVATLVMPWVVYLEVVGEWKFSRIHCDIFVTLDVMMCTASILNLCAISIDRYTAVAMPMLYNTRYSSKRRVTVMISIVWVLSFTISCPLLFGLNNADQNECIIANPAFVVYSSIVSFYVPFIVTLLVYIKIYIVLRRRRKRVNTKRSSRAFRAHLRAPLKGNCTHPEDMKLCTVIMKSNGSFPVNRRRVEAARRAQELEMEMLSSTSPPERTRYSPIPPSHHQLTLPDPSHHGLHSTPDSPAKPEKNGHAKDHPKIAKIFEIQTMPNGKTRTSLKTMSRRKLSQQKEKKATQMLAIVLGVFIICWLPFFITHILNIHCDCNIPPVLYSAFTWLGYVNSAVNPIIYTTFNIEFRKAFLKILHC

For `C=CCN1CCC[C@H]1CNC(=O)c1cc(CCCSC2CC(=O)N(CCCCCC(=O)N[C@H](C(=O)N[C@@H](Cc3ccccc3)C(=O)N[C@@H](Cc3ccccc3)C(=O)N[C@@H](Cc3ccc(O)cc3)C(=O)NCC(=O)NCC(=O)N[C@@H](CO)C(=O)N[C@@H](CCCNC(=N)N)C(=O)NCC(=O)N[C@@H](CCCCNC(=O)CN3CCN(CC(=O)O)CCN(CC(=O)O)CCN(CC(=O)O)CC3)C(=O)N[C@@H](CCCNC(=N)N)C(=O)N[C@@H](CC(N)=O)C(=O)N[C@@H](CC(N)=O)C(=O)N[C@@H](Cc3ccccc3)C(=O)N[C@@H](CCCCN)C(=O)N[C@H](C(=O)N[C@@H](CCC(=O)O)C(=O)N[C@@H](CCC(=O)O)C(=O)N[C@@H](Cc3ccc(O)cc3)C(=O)O)[C@@H](C)O)[C@@H](C)O)C2=O)cc(OC)c1OC` (stereo not given in full), the Ki at D(2) dopamine receptor was 8.01 nM. The Activity entry in data set [1] is “Non-toxic”; in data set [2], “Not Active”.
On D(2) dopamine receptor, `C=CCN1CCC[C@H]1CNC(=O)c1cc(CCCSC2CC(=O)N(CCCCCC(=O)NCCOCCOCCOCCOCCC(=O)N[C@@H](Cc3cnc[nH]3)C(=O)N[C@@H](C)C(=O)N[C@H](C(=O)N[C@@H](Cc3ccc(O)cc3)C(=O)N3CCC[C@H]3C(=O)N[C@@H](CCCNC(=N)N)C(=O)N[C@@H](Cc3cnc[nH]3)C(=O)O)[C@@H](C)CC)C2=O)cc(OC)c1OC` (stereo not given in full) had a Ki of 1.47 nM. In addition, the Activity result was “Non-toxic” in data set [1] and “Not Active” in data set [2].
The matching figures for `C=CCN1CCC[C@H]1CNC(=O)c1cc(CCCSC2CC(=O)N(CCCCCC(=O)NCCOCCOCCOCCOCCC(=O)N[C@@H](CCCCNC(=O)O/N=C/c3ccc([Si](F)(C(C)(C)C)C(C)(C)C)cc3)C(=O)N[C@@H](Cc3cnc[nH]3)C(=O)N[C@@H](C)C(=O)N[C@H](C(=O)N[C@@H](Cc3ccc(O)cc3)C(=O)N3CCC[C@H]3C(=O)N[C@@H](CCCNC(=N)N)C(=O)N[C@@H](Cc3cnc[nH]3)C(=O)O)[C@@H](C)CC)C2=O)cc(OC)c1OC` (stereo not given in full): 5.98 nM, “Non-toxic” and “Not Active”.
The matching figures for `C=CCN1CCC[C@H]1CNC(=O)c1cc(CCCSC2CC(=O)N(CCCCCC(=O)NCCOCCOCCOCCOCCC(=O)N[C@@H](CCCCNC(=O)CN3CCN(CC(=O)O)CCN(CC(=O)O)CCN(CC(=O)O)CC3)C(=O)N[C@@H](Cc3cnc[nH]3)C(=O)N[C@@H](C)C(=O)N[C@H](C(=O)N[C@@H](Cc3ccc(O)cc3)C(=O)N3CCC[C@H]3C(=O)N[C@@H](CCCNC(=N)N)C(=O)N[C@@H](Cc3cnc[nH]3)C(=O)O)[C@@H](C)CC)C2=O)cc(OC)c1OC` (stereo not given in full): 52 nM, “Non-toxic” and “Not Active”.
Taken in the same sequence, the figures for `CC[C@H](C)[C@H](NC(=O)[C@H](C)NC(=O)[C@@H](N)Cc1cnc[nH]1)C(=O)N[C@@H](Cc1ccc(O)cc1)C(=O)N1CCC[C@H]1C(=O)N[C@@H](CCCNC(=N)N)C(=O)N[C@@H](Cc1cnc[nH]1)C(=O)O` were greater than 1000 nM, “Non-toxic” and “Not Active”.

The Ki is a measure of affinity in units of concentration, obtained from inhibition or displacement. The low end stands for higher affinity, the high end for lower affinity.
